# MT1-MMP act inh: blockers of MT1-MMP proenzyme processing, primary screen, HT1080 RFP-PRO-GFP cells, GFP/RFP fluorescence; Matrix metalloproteinase-14 (Homo sapiens), P50281; GFP/RFP ratio fluorescence, overnight; percent of plate control window, DMSO zero; GFP/RFP ratio change, % at 20 µM; actives 0.061% (n = 360,000); AID 651647, 2012;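 active = GFP/RFP ratio change of at least 30% with cell ATP level not reduced by more than half and red fluorescence within 50% of control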
#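 Read-out: GFP/RFP fluorescence ratio; Test system: RFP-PRO-GFP reporter HT1080 cells; Compound dosing: single-point 20 µM compound, 1% DMSO; Times: overnight compound exposure at 37 °C.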
# NRP1-CendR mod: modulators of CendR peptide binding to NRP-1, primary screen, biochemical, fluorescence polarization, uHTS; Neuropilin-1 (Homo sapiens), O14786; FAM-RPARPAR peptide binding to NRP-1; actives 0.85% (n = 360,000); inhibition, % at 25 µM;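 active = inhibition or corrected inhibition above about 18%, plus a signal ratio from 0.5 to 1.5, limit read from the data, passing the limit was not always enough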
# Myeloid diff 2: induction of myeloid progenitor differentiation, primary screen, cell-based, flow cytometry, MLPCN library; ER-HoxA9 myeloid progenitors, lysozyme-GFP differentiation; calls only at 10 µM; actives 1% (n = 360,000);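 active = normalized GFP-positive differentiation at or above the plate's own cutoff, the solvent-only control mean plus 3 SD; inconclusive = no clear call, values can overlap the other calls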;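 note: cells exposed to compound for four days before flow analysis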
# beta cell repl: inducers of MIN6 beta-cell proliferation, primary screen, ATP luminescence, uHTS; MIN6 cells proliferation, ATPlite luminescence, 48 h; cells starved in 0.2% serum; 100% = growth in 10% serum; proliferation, % at 10 µM; actives 0.29% (n = 330,000); AID 2380, 2010;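 active = compounds whose signal lies at least 3.5 SD above the mean of all wells on their plate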;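 note: 0% = DMSO-treated cells in low-serum medium and 100% = 10% serum control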
# SENP1 FRET inh: human SENP1 catalytic domain inhibitors, primary screen, biochemical, FRET, uHTS | recombinant SENP1 catalytic domain, CyPet-SUMO1-YPet FRET cleavage | actives 0.21% (n = 360,000) | AID 624204, 2012 | Sentrin-specific protease 1 (Homo sapiens), Q9P0U3 | inhibition, % at 10 µM;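 active = inhibition at least 30% at 10 µM, raw YFP signal under a set limit, fluorescence ratio 0.5 to 1.5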;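 note: 0% = enzyme with DMSO and 100% = no enzyme wells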
#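 Material – human SENP1 catalytic domain · Input – SENP1 enzyme, 20 pM final · Compound dosing – single concentration of 10 µM compound, 0.5% DMSO final · Timing – enzyme reaction for 50 min at room temperature, dark · Measured by – FRET fluorescence in CFP and YFP emission channels · Control set – no-enzyme wells low, DMSO-plus-enzyme wells high control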
# DAGLB inhibitor: DAGLB lipase inhibitors, primary screen, biochemical, fluorescence, HTS; actives 0.059% (n = 340,000); AID 504411, 2011; inhibition, % at 5.17 µM; HEK293T DAGLB membrane lysate, EnzChek fluorogenic substrate; in the data active = inhibition above about 34%;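 note: 0% = enzyme with vehicle and 100% = wells lacking enzyme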
# An asterisk follows results filed as active; i = inactive; ? = inconclusive; · = not tested or not shown; + = active, no number. Rows were chosen to be rich in hits. Some 2.4% of all compounds tested hit in one or more screens of this group.
SMILES,MT1-MMP act inh,NRP1-CendR mod,Myeloid diff 2,beta cell repl,SENP1 FRET inh,DAGLB inhibitor
C/C(=C(/CCO)SSCC1CCCO1)N(C=O)Cc1cnc(C)nc1N (stereo unspecified),-1,-4,+,-1,2,0
CCc1ccc(OCC(=O)Nc2ccc(N3CCN(C(=O)c4ccccc4)CC3)cc2)cc1,5,-6,i,2,0,1
COc1ccccc1COc1ccc2c(C)c(CC(=O)O)c(=O)oc2c1C,-1,36*,i,1,-21,1
CCOC(=O)c1c(NC(=O)CN2C(=O)NC3(CCCCC3C)C2=O)sc(C)c1CC (stereo unspecified),3,3,i,-6,-1,-1
Cc1ncsc1CCSc1n[nH]c(=O)n1-c1ccccc1,-4,-12,i,1,2,-2
O=C(Nc1cccnc1)c1cc(S(=O)(=O)N2CCCCC2)c(Cl)cc1Cl,1,3,i,-1,1,0
O=C(O)CC/C(=C\c1ccc(N2CCCC2)c([N+](=O)[O-])c1)c1nc2ccccc2s1,3,-2,i,-1,0,26
O=c1nc(Nc2ccc(OCc3ccccc3)cc2)sc2ncccc12,1,4,+,-1,2,-1
CCOC(=O)CC1C(=O)NCCN1c1nc2ccc(C)cn2c(=O)c1/C=C1\SC(=S)N(CC(C)C)C1=O (stereo unspecified),-35,134,+,-3,-14,-58
CCO[C@H]1OC(C(=O)Nc2ccccc2)=C[C@@H](c2coc3ccccc3c2=O)[C@@H]1CCCO,2,8,i,2,2,1
COc1ccc(-c2csc(N)n2)cc1,5,31*,i,-1,0,-1
CCOc1ccc(NC(=O)Cn2nnc(-c3ccc(C(N)=O)cc3)n2)cc1S(=O)(=O)N1CCCC1,13,4,i,-6,0,-5
Fc1ccc(/C=N/NC2=Nc3cccc4cccc2c34)cc1,-7,-72,+,-2,-33,0
O=C(CSc1ccsc1[N+](=O)[O-])NCc1ccccc1,1,-6,i,-3,0,1
Cc1ccc(S(=O)(=O)CCC(=O)O)cc1C,16,3,+,-3,2,-5
CCN(CC)C(=O)Cn1c(C)c(/C=C/c2cc[n+](C)cc2)c2ccccc21,-158,-105,+,5,-29,-19
Cc1ccc(C(=O)NCC(c2ccco2)N2CCCCC2)s1 (stereo unspecified),-10,-15,i,2,-11,-2
COCCN(C(=O)c1ccc(C)c(S(=O)(=O)N2CCOCC2)c1)c1c(N)n(CC(C)C)c(=O)[nH]c1=O,-2,29*,i,·,-19,1
O=C(N[C@@H](Cc1ccccc1)C(=O)OCc1ccccc1)c1nc[nH]c1C(=O)NC(c1ccccc1)c1ccccc1,-6,27*,i,-7,3,-1
COc1ccc([C@H]2CC(=O)C=C(c3ccc(C)c([N+](=O)[O-])c3)C2)cc1,1,6,i,-5,1,-9
CCOc1ccc(-c2cc(C(=O)Nc3ccc4c(c3)OCCO4)c3ccccc3n2)cc1,-4,56*,i,-3,-1,-6
COc1ccc(-c2noc(CCC(=O)N3CCN(c4cccc(OC)c4)CC3)n2)cc1,5,-1,i,·,2,0
COc1ccc(C2=Nc3ccccc3NC(=O)C2N(C(=O)c2cnc(C)cn2)c2ccc(N3CCOCC3)cc2)cc1 (stereo unspecified),1,22*,i,·,2,·
COc1ccc([N+](=O)[O-])cc1NCc1cccc([N+](=O)[O-])c1,1,0,i,-1,9,4
